According to ChEMBL document CHEMBL1914452, “Arene- and quinoline-sulfonamides as novel 5-HT7 receptor ligands” (Bioorg Med Chem, 2011):

Columns and labels:
[1] = target: T1, 5-hydroxytryptamine receptor 7 (Homo sapiens, UniProt P34969); assay: Displacement of [3H]-5-CT from human 5-HT7 receptor expressed in HEK293 cells after 1 hr by liquid scintillation counting; format: cell-based
Summary of the method: (§1)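 Competition binding with 7–9 compound concentrations, each run in triplicate. 5-HT1A, 5-HT2A and α1 sites were native. 5-HT6 used [3H]-LSD and 5-HT7 used [3H]-5-CT, both on cloned human receptors stably expressed in HEK293 cells. After incubation, samples were vacuum-filtered through GF/B filters and washed with ice-cold buffer. Bound radioactivity was counted by liquid scintillation.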

HEK293 = assay: Selectivity ratio of Ki for 5-HT1A receptor in rat hippocampus to Ki for human 5-HT7 receptor expressed in HEK293 cells; format: cell-based
[2] = target: T2, 5-hydroxytryptamine receptor 1A (Rattus norvegicus, UniProt P19327); assay: Displacement of [3H]-8-OH-DPAT from 5-HT1A receptor in rat hippocampus by liquid scintillation counting; format: tissue-based; summary of the method: as §1
T2 sequence (P19327 whole entry): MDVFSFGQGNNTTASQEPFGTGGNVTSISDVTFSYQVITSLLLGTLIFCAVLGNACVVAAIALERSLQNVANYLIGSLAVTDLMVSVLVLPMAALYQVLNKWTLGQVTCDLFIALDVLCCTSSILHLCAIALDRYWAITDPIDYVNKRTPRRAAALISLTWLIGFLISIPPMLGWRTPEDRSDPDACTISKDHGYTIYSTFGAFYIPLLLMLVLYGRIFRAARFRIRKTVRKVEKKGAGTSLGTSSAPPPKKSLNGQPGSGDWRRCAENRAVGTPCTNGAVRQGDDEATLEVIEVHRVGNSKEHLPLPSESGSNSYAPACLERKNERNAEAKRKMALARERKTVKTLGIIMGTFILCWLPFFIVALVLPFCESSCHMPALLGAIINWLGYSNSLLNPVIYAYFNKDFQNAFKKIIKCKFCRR

[3] = target: 5-hydroxytryptamine receptor 2A (Rattus norvegicus, UniProt P14842); assay: Displacement of [3H]-ketanserin from 5-HT2A receptor in rat cortex by liquid scintillation counting; summary of the method: as §1
[4] = target: 5-hydroxytryptamine receptor 6 (Homo sapiens, UniProt P50406); assay: Displacement of [3H]-LSD from human 5-HT6 receptor expressed in HEK293 cells after 1 hr by liquid scintillation counting; format: cell-based; summary of the method: as §1
Mus musculus [5] = assay: Antidepressant like activity in Albino Swiss mouse assessed as reduction of immobility time at 10 mg/kg, ip administered 30 mins before test measured during final 4 mins of the 6 mins session by forced swimming test (reference value: 165 +/- 9.6 sec); format: functional; conditions: route intraperitoneal
Mus musculus [6] = assay: Neurotoxicity in Albino Swiss mouse assessed as effect on number of crossings at 10 mg/kg, ip administered 30 mins before test measured for 2 to 6 mins; format: toxicity, organism-based; parameters: dose 10 mg/kg, route intraperitoneal; conditions: in vivo
Summary of the method: (§2)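 Spontaneous locomotor activity in mice, recorded over 2–6 min (the swim-test observation window) or over a 30-min session. Drug was suspended in 1% aqueous Tween 80 and given ip at 10 ml/kg, 30 min beforehand, with vehicle-injected controls. Tests ran blind during the light phase (09.00–14.00 h), using 7–10 animals per dose, each used once.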

Mus musculus [7] = assay: Neurotoxicity in Albino Swiss mouse assessed as effect on number of crossings at 10 mg/kg, ip administered 30 mins before test measured for 30 mins; format: toxicity, organism-based; parameters: dose 10 mg/kg, route intraperitoneal; conditions: in vivo, 0.5 h; summary of the method: as §2
Mus musculus [8] = assay: Antidepressant like activity in Albino Swiss mouse assessed as reduction in immobility time at 10 mg/kg, ip administered 30 mins before test measured during final 4 mins of the 6 mins session by forced swimming test; format: functional; parameters: scale not given: the % may be the effect or the level left; conditions: route intraperitoneal
Mus musculus [9] = assay: Antidepressant like activity in Albino Swiss mouse assessed as reduction of immobility time at 20 mg/kg, ip administered 30 mins before test measured during final 4 mins of the 6 mins session by forced swimming test (reference value: 165 +/- 9.6 sec); format: functional; conditions: route intraperitoneal
Mus musculus [10] = assay: Antidepressant like activity in Albino Swiss mouse assessed as reduction of immobility time at 5 mg/kg, ip administered 30 mins before test measured during final 4 mins of the 6 mins session by forced swimming test (reference value: 165 +/- 9.6 sec); format: functional; conditions: route intraperitoneal
[11] = target: T1, 5-hydroxytryptamine receptor 7; assay: Antagonist activity at human 5-HT7 receptor expressed in CHO cells assessed as inhibition of serotonin-induced intracellular cAMP accumulation preincubated for 20 mins measured after 10 mins by radioimmunoassay; format: functional, cell-based
[12] = target: T3, Adrenergic receptor alpha-1 (Rattus norvegicus, UniProt P15823+P23944+P43140); assay: Displacement of [3H]-prazosin from alpha 1 receptor in rat cortex by liquid scintillation counting; summary of the method: as §1
T3 sequence (P15823 whole entry): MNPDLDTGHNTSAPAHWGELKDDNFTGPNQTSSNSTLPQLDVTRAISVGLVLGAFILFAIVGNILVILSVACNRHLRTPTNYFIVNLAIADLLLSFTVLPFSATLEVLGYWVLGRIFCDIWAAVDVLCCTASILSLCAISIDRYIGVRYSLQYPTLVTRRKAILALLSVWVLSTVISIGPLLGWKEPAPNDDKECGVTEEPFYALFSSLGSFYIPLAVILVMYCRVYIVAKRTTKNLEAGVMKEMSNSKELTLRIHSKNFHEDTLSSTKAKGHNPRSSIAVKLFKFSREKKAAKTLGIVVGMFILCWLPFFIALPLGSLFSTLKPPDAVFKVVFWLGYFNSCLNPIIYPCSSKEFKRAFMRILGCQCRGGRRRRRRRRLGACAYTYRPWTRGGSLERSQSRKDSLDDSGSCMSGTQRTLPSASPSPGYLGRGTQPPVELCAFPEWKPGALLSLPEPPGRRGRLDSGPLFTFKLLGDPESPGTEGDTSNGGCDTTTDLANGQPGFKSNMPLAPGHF
T3 sequence (P23944 whole entry): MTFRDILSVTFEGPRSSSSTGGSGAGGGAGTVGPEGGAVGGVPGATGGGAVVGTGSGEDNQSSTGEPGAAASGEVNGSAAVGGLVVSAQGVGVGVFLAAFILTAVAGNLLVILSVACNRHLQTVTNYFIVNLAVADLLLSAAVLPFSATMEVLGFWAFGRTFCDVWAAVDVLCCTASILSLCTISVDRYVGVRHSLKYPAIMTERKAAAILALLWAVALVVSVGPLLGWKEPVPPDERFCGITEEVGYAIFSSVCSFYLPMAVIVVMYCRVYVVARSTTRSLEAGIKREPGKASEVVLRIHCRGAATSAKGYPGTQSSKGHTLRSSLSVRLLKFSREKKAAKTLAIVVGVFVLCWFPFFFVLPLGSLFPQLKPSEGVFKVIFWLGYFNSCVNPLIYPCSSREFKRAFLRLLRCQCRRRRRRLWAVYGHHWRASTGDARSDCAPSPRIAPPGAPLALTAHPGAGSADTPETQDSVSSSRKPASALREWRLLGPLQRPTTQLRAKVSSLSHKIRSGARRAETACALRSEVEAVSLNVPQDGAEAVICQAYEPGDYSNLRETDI
T3 sequence (P43140 whole entry): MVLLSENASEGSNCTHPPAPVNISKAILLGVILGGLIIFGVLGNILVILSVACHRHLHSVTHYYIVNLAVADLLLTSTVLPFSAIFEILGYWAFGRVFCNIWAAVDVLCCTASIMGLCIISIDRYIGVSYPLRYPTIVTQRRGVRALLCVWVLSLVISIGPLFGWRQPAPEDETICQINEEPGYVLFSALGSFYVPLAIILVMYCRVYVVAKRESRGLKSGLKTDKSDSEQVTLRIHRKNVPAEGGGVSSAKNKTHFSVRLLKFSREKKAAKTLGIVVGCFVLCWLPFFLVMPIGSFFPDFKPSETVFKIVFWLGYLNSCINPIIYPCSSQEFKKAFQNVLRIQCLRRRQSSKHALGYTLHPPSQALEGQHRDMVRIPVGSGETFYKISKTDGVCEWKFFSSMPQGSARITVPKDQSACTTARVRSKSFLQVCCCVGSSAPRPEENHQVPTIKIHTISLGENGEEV

5-hydroxytryptamine receptor 6, sequence (P50406 whole entry): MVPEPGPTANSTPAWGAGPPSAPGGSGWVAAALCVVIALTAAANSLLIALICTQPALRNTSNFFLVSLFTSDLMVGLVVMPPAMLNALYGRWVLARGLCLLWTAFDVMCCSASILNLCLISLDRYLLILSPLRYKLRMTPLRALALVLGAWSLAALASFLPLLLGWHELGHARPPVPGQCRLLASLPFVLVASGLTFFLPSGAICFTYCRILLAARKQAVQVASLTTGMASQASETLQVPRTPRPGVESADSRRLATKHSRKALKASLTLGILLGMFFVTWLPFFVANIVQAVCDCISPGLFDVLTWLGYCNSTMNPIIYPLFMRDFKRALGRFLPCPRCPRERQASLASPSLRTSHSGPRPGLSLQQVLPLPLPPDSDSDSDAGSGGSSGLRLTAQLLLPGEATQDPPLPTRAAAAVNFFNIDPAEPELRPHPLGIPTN
5-hydroxytryptamine receptor 2A, sequence (P14842 whole entry): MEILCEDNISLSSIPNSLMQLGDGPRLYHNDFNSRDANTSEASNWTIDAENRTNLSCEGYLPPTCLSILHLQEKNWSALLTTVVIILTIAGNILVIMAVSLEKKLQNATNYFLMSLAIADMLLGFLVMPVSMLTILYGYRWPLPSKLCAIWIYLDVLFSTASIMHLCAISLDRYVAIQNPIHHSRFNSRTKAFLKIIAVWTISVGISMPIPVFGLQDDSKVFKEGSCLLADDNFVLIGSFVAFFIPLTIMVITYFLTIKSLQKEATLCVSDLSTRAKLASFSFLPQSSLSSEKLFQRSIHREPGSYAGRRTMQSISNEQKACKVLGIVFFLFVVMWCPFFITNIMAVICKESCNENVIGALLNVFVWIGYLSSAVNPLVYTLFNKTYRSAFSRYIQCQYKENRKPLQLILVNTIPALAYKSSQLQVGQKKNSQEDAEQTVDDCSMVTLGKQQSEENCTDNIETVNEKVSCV
T1 sequence (P34969 whole entry): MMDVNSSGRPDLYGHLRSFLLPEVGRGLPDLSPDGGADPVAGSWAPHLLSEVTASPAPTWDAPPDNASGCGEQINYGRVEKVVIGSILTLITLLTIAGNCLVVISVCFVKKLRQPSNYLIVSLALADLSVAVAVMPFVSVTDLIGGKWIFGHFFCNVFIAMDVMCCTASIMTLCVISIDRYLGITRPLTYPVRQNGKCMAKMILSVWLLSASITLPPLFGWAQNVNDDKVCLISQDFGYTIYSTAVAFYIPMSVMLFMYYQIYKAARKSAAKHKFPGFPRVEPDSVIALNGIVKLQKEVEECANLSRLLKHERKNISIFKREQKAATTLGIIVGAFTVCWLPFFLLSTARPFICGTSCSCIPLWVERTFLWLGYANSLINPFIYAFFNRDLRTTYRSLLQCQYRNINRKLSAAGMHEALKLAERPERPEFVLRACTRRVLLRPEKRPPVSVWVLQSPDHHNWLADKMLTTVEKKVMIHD

Row | Compound | Ki [1] | Ratio Ki (HEK293) | Ki [2] | Ki [3] | Ki [4] | other results
1 | COc1ccccc1N1CCN(CCCCNS(=O)(=O)c2cnc3ccccc3c2)CC1 | 79 nM | 0.05 | 3.7 nM |  |  | 
2 | NCCCN(CCCN1CCc2ccccc2C1)S(=O)(=O)c1ccccc1 | 335 nM |  |  |  |  | 
3 | O=S(=O)(NCCCCN1CCc2sccc2C1)c1ccc2cccnc2c1 | 334 nM | 1.4 | 483 nM | 2650 nM | 17500 nM | 
4 | COc1ccccc1N1CCN(CCCNS(=O)(=O)c2cccc3cccnc23)CC1 | 90 nM | 0.4 | 37 nM | 2160 nM | 1640 nM | 
5 | COc1ccccc1N1CCN(CCCCNS(=O)(=O)c2ccc3ncccc3c2)CC1 | 132 nM | 0.3 | 40 nM |  |  | 
6 | NCCCN(CCN1CCc2ccccc2C1)S(=O)(=O)c1ccccc1 | 3010 nM |  |  |  |  | 
7 | COc1ccccc1N1CCN(CCCCNS(=O)(=O)c2cccc3cccnc23)CC1 | 55 nM | 0.9 | 53 nM |  |  | 
8 | NCCCN(CCCCN1CCc2ccccc2C1)S(=O)(=O)c1ccccc1 | 235 nM |  |  |  |  | 
9 | CCN(CCCN1CCN(c2ccccc2OC)CC1)S(=O)(=O)c1ccc2ncccc2c1 | 29 nM | 0.9 | 25 nM | 1320 nM | 1920 nM | 
10 | O=S(=O)(NCCCN1CCc2ccccc2C1)c1ccccc1 | 270 nM |  |  |  |  | 
11 | O=S(=O)(NCCCCN1CCc2ccccc2C1)c1cccc2ccccc12 | 296 nM |  |  |  |  | 
12 | CCN(CCCCN1CCC2CCCCC2C1)S(=O)(=O)c1cnc2ccccc2c1 (centres undefined) | 187 nM | 1.7 | 325 nM | 5090 nM | 14500 nM | 
13 | COc1cccc2c1CCN(CCCNS(=O)(=O)c1cccc3ccccc13)C2 | 360 nM |  |  |  |  | 
14 | O=S(=O)(NCCCCN1CCc2ccccc2C1)c1cnc2ccccc2c1 | 228 nM | 1.3 | 305 nM | 590 nM | 8640 nM | 
15 | O=S(=O)(NCCN1CCc2ccccc2C1)c1ccccc1 | 773 nM |  |  |  |  | 
16 | O=S(=O)(NCCCN1CCc2ccccc2C1)c1ccc2ccccc2c1 | 80 nM |  |  |  |  | 
17 | COc1ccccc1N1CCN(CCCNS(=O)(=O)c2ccc3ncccc3c2)CC1 | 156 nM | 0.1 | 18 nM | 825 nM | 2840 nM | 

Row | Compound | Ki [1] | Ratio Ki (HEK293) | Ki [2] | Ki [3] | Ki [4] | other results
18 | O=S(=O)(NCCCCN1CCc2sccc2C1)c1cnc2ccccc2c1 | 506 nM | 1.9 | 986 nM | 1080 nM | 17400 nM | 
19 | CCN(CCCCN1CCN(c2ccccc2OC)CC1)S(=O)(=O)c1ccc2ncccc2c1 | 41 nM | 0.5 | 21 nM |  |  | 
20 | O=S(=O)(NCCCCN1CCc2ccccc2C1)c1ccc2ncccc2c1 | 224 nM | 1 | 233 nM | 1520 nM | 8250 nM | 
21 | O=S(=O)(NCCCCN1CCC2CCCCC2C1)c1cnc2ccccc2c1 (centres undefined) | 995 nM | 1.5 | 1450 nM |  |  | 
22 | O=S(=O)(NCCCCN1CCC2CCCCC2C1)c1cccc2cccnc12 (centres undefined) | 1260 nM | 2.8 | 3570 nM |  |  | 
23 | CCN(CCCCN1CCN(c2ccccc2OC)CC1)S(=O)(=O)c1cnc2ccccc2c1 | 38 nM | 0.2 | 9.3 nM |  |  | 
24 | O=S(=O)(NCCCN1CCC2CCCCC2C1)c1ccc2ncccc2c1 (centres undefined) | 1420 nM | 3 | 4310 nM |  |  | 
25 | CC1CCN(CC[C@H]2CCCN2S(=O)(=O)c2cccc(O)c2)CC1 |  |  |  |  |  | Time (Mus musculus [5]): 110.8 s; Activity (Mus musculus [6]): Non-toxic; Activity (Mus musculus [7]): Non-toxic; Activity (Mus musculus [8]): 33%; Time (Mus musculus [9]): 139.3 s; Time (Mus musculus [10]): 136.1 s
26 | CCN(CCCCN1CCC2CCCCC2C1)S(=O)(=O)c1cccc2cccnc12 (centres undefined) | 13 nM | 84.5 | 1100 nM | 6280 nM | 1950 nM | Time (Mus musculus [5]): 128.1 s; Kb [11]: 140 nM; Activity (Mus musculus [6]): Non-toxic; Activity (Mus musculus [7]): Non-toxic; Activity (Mus musculus [8]): 22%; Time (Mus musculus [9]): 182.3 s; Time (Mus musculus [10]): 155.2 s; Ki [12]: 155 nM
27 | NCCN(CCCN1CCc2ccccc2C1)S(=O)(=O)c1ccccc1 | 267 nM |  |  |  |  | 
28 | O=S(=O)(NCCN1CCc2ccccc2C1)c1ccc2ccccc2c1 | 78 nM |  |  |  |  | 
29 | O=S(=O)(NCCCCN1CCc2ccccc2C1)c1ccccc1 | 94 nM |  |  |  |  | 
30 | CCN(CCCN1CCN(c2ccccc2OC)CC1)S(=O)(=O)c1ccc(C)cc1 | 19 nM |  |  |  |  | 
31 | CCN(CCCCCN1CCC2CCCCC2C1)S(=O)(=O)c1cccc2cccnc12 (centres undefined) | 33 nM | 9.5 | 313 nM | 1790 nM | 4590 nM | Time (Mus musculus [5]): 158.6 s; Kb [11]: 1300 nM; Time (Mus musculus [9]): 181.2 s; Time (Mus musculus [10]): 144.8 s; Ki [12]: 92 nM
32 | O=S(=O)(NCCCCN1CCc2ccccc2C1)c1ccc2ccccc2c1 | 64 nM |  |  |  |  | 
33 | CCN(CCCCN1CCN(c2ccccc2OC)CC1)S(=O)(=O)c1cccc2cccnc12 | 37 nM | 0.8 | 30 nM |  |  | 
34 | O=S(=O)(NCCCCN1CCc2ccccc2C1)c1cccc2cccnc12 | 88 nM | 3 | 271 nM | 4180 nM | 1460 nM | 
